Results reported in ChEMBL document CHEMBL1150393, “Evaluation of radiolabeled (hetero)aromatic analogues of N-(2-diethylaminoethyl)-4-iodobenzamide for imaging and targeted radionuclide therapy of melanoma” (J Med Chem, 2008).

What was measured:
Conditions in all cases: in vivo
Kidney = assay: Biodistribution in kidney of C57BL/6 mouse bearing mouse B16-F0 cells at 0.74 to 0.92 MBq, iv after 24 hrs; format: ADME, organism-based
How it was run: (§1)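 Male C57BL6 mice with s.c. left-flank B16-F0 melanoma (5 × 10⁵ cells in PBS). Two mice per time point frozen in liquid nitrogen after CO₂ sacrifice. Eight 40 µm whole-body cryosections per mouse read by multiwire proportional counter. cpm/mm² converted to kBq/g and expressed as %ID/g.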

Pancreas [1] = assay: Biodistribution in pancreas of C57BL/6 mouse bearing mouse B16-F0 cells at 0.74 to 0.92 MBq, iv after 6 hrs; format: ADME, organism-based; how it was run: as §1
Thyroid gland = assay: Biodistribution in thyroid of C57BL/6 mouse bearing mouse B16-F0 cells at 0.74 to 0.92 MBq, iv after 72 hrs; format: ADME, organism-based
How it was run: (§2)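 [¹²⁵I]-labelled compound given iv by tail vein (0.1 µmol per mouse) to male C57BL6 mice bearing s.c. B16-F0 flank tumours (5 × 10⁵ cells in PBS). Two mice per time point were killed by CO₂, frozen in liquid nitrogen and cut into 40 µm cryosections, eight slices per mouse. Slice radioactivity was read on a multiwire proportional counter, converted to kBq/g and reported as %ID/g.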

Spleen [2] = assay: Biodistribution in spleen of C57BL/6 mouse bearing mouse B16-F0 cells at 0.74 to 0.92 MBq, iv after 1 hr; format: ADME, organism-based; how it was run: as §2
Liver [3] = assay: Biodistribution in liver of C57BL/6 mouse bearing mouse B16-F0 cells at 0.74 to 0.92 MBq, iv after 24 hrs; format: ADME, organism-based; how it was run: as §1
Lung [4] = assay: Biodistribution in lung of C57BL/6 mouse bearing mouse B16-F0 cells at 0.74 to 0.92 MBq, iv after 1 hr; format: ADME, organism-based; how it was run: as §1
Lung [5] = assay: Biodistribution in lung of C57BL/6 mouse bearing mouse B16-F0 cells at 0.74 to 0.92 MBq, iv after 24 hrs; format: ADME, organism-based; how it was run: as §1
[6] = Biodistribution in intestinal content of C57BL/6 mouse bearing mouse B16-F0 cells at 0.74 to 0.92 MBq, iv after 24 hrs; format: ADME, organism-based; how it was run: as §1
[7] = Biodistribution in intestinal content of C57BL/6 mouse bearing mouse B16-F0 cells at 0.74 to 0.92 MBq, iv after 3 hrs; format: ADME, organism-based; how it was run: as §1
Liver [8] = assay: Biodistribution in liver of C57BL/6 mouse bearing mouse B16-F0 cells at 0.74 to 0.92 MBq, iv after 3 hrs; format: ADME, organism-based; how it was run: as §1
Spleen [9] = assay: Biodistribution in spleen of C57BL/6 mouse bearing mouse B16-F0 cells at 0.74 to 0.92 MBq, iv after 24 hrs; format: ADME, organism-based; how it was run: as §2
[10] = Biodistribution in tumor of C57BL/6 mouse bearing mouse B16-F0 cells at 0.74 to 0.92 MBq, iv after 1 hr; format: ADME, organism-based, Neoplasm; how it was run: as §2
Brain [11] = assay: Biodistribution in brain of C57BL/6 mouse bearing mouse B16-F0 cells at 0.74 to 0.92 MBq, iv after 6 hrs; format: ADME, organism-based; how it was run: as §1
Liver [12] = assay: Biodistribution in liver of C57BL/6 mouse bearing mouse B16-F0 cells at 0.74 to 0.92 MBq, iv after 1 hr; format: ADME, organism-based; how it was run: as §1
[13] = Ratio of drug level in tumor to brain of C57BL/6 mouse bearing mouse B16-F0 cells at 0.74 to 0.92 MBq, iv after 6 hrs; format: ADME, organism-based
How it was run: (§3)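 Tumour and organ radioactive concentrations came from whole-body cryosection counting (40 µm slices, eight per mouse, two mice per time) after tail-vein injection of the [¹²⁵I]-labelled compound (0.1 µmol) into male C57BL6 mice bearing s.c. B16-F0 melanoma. Each value is the ratio of the tumour concentration to the organ concentration.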

Lung [14] = assay: Biodistribution in lung of C57BL/6 mouse bearing mouse B16-F0 cells at 0.74 to 0.92 MBq, iv after 3 hrs; format: ADME, organism-based; how it was run: as §1
Pancreas [15] = assay: Biodistribution in pancreas of C57BL/6 mouse bearing mouse B16-F0 cells at 0.74 to 0.92 MBq, iv after 3 hrs; format: ADME, organism-based; how it was run: as §1
[16] = Biodistribution in intestinal content of C57BL/6 mouse bearing mouse B16-F0 cells at 0.74 to 0.92 MBq, iv after 6 hrs; format: ADME, organism-based; how it was run: as §1
[17] = Ratio of drug level in tumor to liver of C57BL/6 mouse bearing mouse B16-F0 cells at 0.74 to 0.92 MBq, iv after 6 hrs; format: ADME, organism-based; how it was run: as §3
[18] = Ratio of drug level in tumor to lung of C57BL/6 mouse bearing mouse B16-F0 cells at 0.74 to 0.92 MBq, iv after 3 hrs; format: ADME, organism-based; how it was run: as §3
Blood = assay: Biodistribution in blood of C57BL/6 mouse bearing mouse B16-F0 cells at 0.74 to 0.92 MBq, iv after 24 hrs; format: ADME, organism-based; how it was run: as §1
Brain [19] = assay: Biodistribution in brain of C57BL/6 mouse bearing mouse B16-F0 cells at 0.74 to 0.92 MBq, iv after 1 hr; format: ADME, organism-based; how it was run: as §1
[20] = Biodistribution in Stomach content of C57BL/6 mouse bearing mouse B16-F0 cells at 0.74 to 0.92 MBq, iv after 3 hrs; format: ADME, organism-based; how it was run: as §1
Liver [21] = assay: Biodistribution in liver of C57BL/6 mouse bearing mouse B16-F0 cells at 0.74 to 0.92 MBq, iv after 6 hrs; format: ADME, organism-based; how it was run: as §1
Lung [22] = assay: Biodistribution in lung of C57BL/6 mouse bearing mouse B16-F0 cells at 0.74 to 0.92 MBq, iv after 6 hrs; format: ADME, organism-based; how it was run: as §1
[23] = Ratio of drug level in tumor to liver of C57BL/6 mouse bearing mouse B16-F0 cells at 0.74 to 0.92 MBq, iv after 1 hr; format: ADME, organism-based; how it was run: as §3
[24] = Ratio of drug level in tumor to lung of C57BL/6 mouse bearing mouse B16-F0 cells at 0.74 to 0.92 MBq, iv after 24 hrs; format: ADME, organism-based; how it was run: as §3
[25] = Biodistribution in intestinal content of C57BL/6 mouse bearing mouse B16-F0 cells at 0.74 to 0.92 MBq, iv after 1 hr; format: ADME, organism-based; how it was run: as §1
Spleen [26] = assay: Biodistribution in spleen of C57BL/6 mouse bearing mouse B16-F0 cells at 0.74 to 0.92 MBq, iv after 72 hrs; format: ADME, organism-based; how it was run: as §2
[27] = Ratio of drug level in tumor to brain of C57BL/6 mouse bearing mouse B16-F0 cells at 0.74 to 0.92 MBq, iv after 3 hrs; format: ADME, organism-based; how it was run: as §3
[28] = Biodistribution in Stomach content of C57BL/6 mouse bearing mouse B16-F0 cells at 0.74 to 0.92 MBq, iv after 72 hrs; format: ADME, organism-based; how it was run: as §1
Brain [29] = assay: Biodistribution in brain of C57BL/6 mouse bearing mouse B16-F0 cells at 0.74 to 0.92 MBq, iv after 3 hrs; format: ADME, organism-based; how it was run: as §1

| SMILES | Drug uptake (Kidney) [% ID/g] | Drug uptake (Pancreas [1]) [% ID/g] | Drug uptake (Spleen [2]) [% ID/g] | Drug uptake (Liver [3]) [% ID/g] | Drug uptake (Lung [4]) [% ID/g] | Drug uptake (Lung [5]) [% ID/g] | Drug uptake [6] [% ID/g] | Drug uptake [7] [% ID/g] | Drug uptake (Liver [8]) [% ID/g] | Drug uptake (Spleen [9]) [% ID/g] | Drug uptake [10] [% ID/g] | Drug uptake (Brain [11]) [% ID/g] | Drug uptake (Liver [12]) [% ID/g] | Ratio [13] | Drug uptake (Lung [14]) [% ID/g] | Drug uptake (Pancreas [15]) [% ID/g] | Drug uptake [16] [% ID/g] | Ratio [17] | Ratio [18] | Drug uptake (Blood) [% ID/g] | also measured |
| --- | --- | --- | --- | --- | --- | --- | --- | --- | --- | --- | --- | --- | --- | --- | --- | --- | --- | --- | --- | --- | --- |
| CCN(CC)CCNC(=O)c1c[nH]c2ccc([125I])cc2c1=O.Cl.Cl | 0.03 | 1.08 | 1.24 | 0.07 | 2.06 | 0.04 | 1.62 | 90.12 | 1.84 | 0.15 | 4.7 | 0.08 | 5.16 | 72.6 | 0.88 | 0.96 | 61.06 | 18.16 | 4.6 | 0.22 | Drug uptake (Thyroid gland): 9.83 % ID/g; Drug uptake (Brain [19]): 0.07 % ID/g; Drug uptake [20]: 9.93 % ID/g; Drug uptake (Liver [21]): 0.32 % ID/g; Drug uptake (Lung [22]): 0.15 % ID/g; Ratio [23]: 0.91; Ratio [24]: 68.5; Drug uptake [25]: 52.94 % ID/g |
| CCN(CC)CCNC(=O)c1cc2cc([125I])ccc2[nH]1.Cl | 0.83 | 1.46 | 8.09 | 1.61 | 14.41 | 0.37 | 3.31 | 112.56 | 5.21 | 1.22 | 8.3 | 0.74 | 11.86 | 5.38 | 3.46 | 2.48 | 79.85 | 2.71 | 2.95 | 0.1 | Drug uptake (Spleen [26]): 10.87 % ID/g; Ratio [27]: 3.91; Drug uptake (Brain [19]): 4.84 % ID/g; Drug uptake [20]: 18.52 % ID/g; Drug uptake (Liver [21]): 3.63 % ID/g; Drug uptake [28]: 0.04 % ID/g; Drug uptake (Lung [22]): 1.7 % ID/g; Ratio [23]: 0.7; Ratio [24]: 22.05; Drug uptake (Brain [29]): 1.73 % ID/g; Drug uptake [25]: 76.74 % ID/g |
